Compound activity (PubChem)
VIM-2 inh – blocks Pseudomonas aeruginosa VIM-2 metallo-beta-lactamase; purified VIM-2, nitrocefin hydrolysis, epi-absorbance fluorescence; inhibition, % at 5.6 µM; actives 0.89% (n = 290,000); AID 1527;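 active = inhibition above the mean of all tested compounds plus 3 SD, cutoff set per screening run, cut at about 7.5% in these data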;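 also: red hydrolysis product quenches plate fluorescence so inhibitors raise well fluorescence; 0% = enzyme with DMSO and 100% = DMSO without enzyme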
NS3 helicase inh – HCV NS3 helicase inhibition; inhibition, % at 10.9 µM; NS3 helicase DNA unwinding, Cy5 molecular beacon fluorescence; actives 0.56% (n = 290,000);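 active = inhibition above the mean of all tested compounds plus 3 SD, set per campaign, cut at about 35% in these data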;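 also: 0% = DMSO wells and 100% = thioflavine S control wells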
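Measured by: Cy5 fluorescence, 0 and 60 min reads / Assay system: NS3 helicase fragment of HCV / Control set: low DMSO, high thioflavine S at 110 µM / Times: 1 h reaction at 25 °C, ATP-initiated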
HCV core dimer – HCV core protein dimerization inhibition; TR-FRET GST/Flag-core106 dimerization, 1536-well; inhibition, % at 5 µM; actives 0.33% (n = 300,000); AID 1899;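 active = inhibition above the mean of all tested compounds plus 3 SD, set per screening campaign, cut at about 45% in these data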
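assay system = GST-tagged and Flag-tagged HCV core protein residues 1-106 | controls = unlabelled core106 and no-GST-core106 wells | incubation = compound-protein-antibody incubation 4 h at 22.5 °C | probe or stimulus = Eu donor and XL665 acceptor anti-tag antibodies | read-out = % inhibition based on acceptor/donor emission ratio | signal = TR-FRET 671 and 617 nm emission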
IMP-1 inh – blocks Pseudomonas aeruginosa IMP-1 metallo-beta-lactamase; purified IMP-1, nitrocefin hydrolysis, epi-absorbance fluorescence; inhibition, % at 5.6 µM; actives 0.45% (n = 290,000); AID 1556;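 active = inhibition above the mean plus 3 SD of all compounds in the same screening run, cut at about 4.5% in these data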;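 also: 0% = IMP-1 with DMSO and 100% = DMSO wells lacking enzyme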
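System: purified IMP-1 / Input: IMP-1 dispensed at 0.2 nM / Medium: 50 mM HEPES pH 7.1, 50 µM ZnSO4, 0.05% Brij 35 / Timing: 15 min enzyme–compound preincubation, then 25 min nitrocefin reaction, 25 °C / Technique: plate fluorescence quenching by hydrolysis product, ex 480/em 530 nm / Repeats: singlicate testing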
PHOSPHO1 block – inhibitors of human PHOSPHO1 phosphatase | Q8TCT1 | recombinant PHOSPHO1, absorbance phosphatase assay | inhibition, % at 13.3 µM | actives 1.1% (n = 290,000); in the data active = inhibition above about 60%
Target sequence (Q8TCT1 whole entry, looked up): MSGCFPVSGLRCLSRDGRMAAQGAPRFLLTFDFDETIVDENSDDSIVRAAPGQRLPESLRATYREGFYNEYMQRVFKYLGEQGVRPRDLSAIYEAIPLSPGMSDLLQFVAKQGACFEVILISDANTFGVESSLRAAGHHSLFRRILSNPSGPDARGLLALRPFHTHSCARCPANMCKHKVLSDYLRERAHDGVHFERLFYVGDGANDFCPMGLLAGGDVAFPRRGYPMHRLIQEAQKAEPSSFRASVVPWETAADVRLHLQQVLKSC
SUMO HTRF inh – SUMOylation inhibition; P63279; HTRF SUMOylation assay, SAE1/SAE2 + UBC9, in vitro; inhibition, % at 35 µM; actives 0.36% (n = 290,000); AID 2006; in the data active = inhibition above about 50%, passing the limit was not always enough
VIM-2 confirm – VIM-2 inhibition, confirmation assay | inhibition, % at 5.6 µM | actives 73% (n = 200) | purified VIM-2 enzyme, nitrocefin absorbance | shares compounds with IMP-1 inh; in the data active = inhibition above about 8%;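 also: 0% = enzyme with vehicle and 100% = no enzyme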
TEM-1 inh 2 – blocks E. coli TEM-1 beta-lactamase, VIM-2 IMP-1 counter-screen; shares compounds with IMP-1 inh; nitrocefin absorbance inhibition; inhibition, % at 5.6 µM; actives 50% (n = 200); AID 2184; in the data active = inhibition above about 0.66%
Target sequence (P62593 whole entry, looked up): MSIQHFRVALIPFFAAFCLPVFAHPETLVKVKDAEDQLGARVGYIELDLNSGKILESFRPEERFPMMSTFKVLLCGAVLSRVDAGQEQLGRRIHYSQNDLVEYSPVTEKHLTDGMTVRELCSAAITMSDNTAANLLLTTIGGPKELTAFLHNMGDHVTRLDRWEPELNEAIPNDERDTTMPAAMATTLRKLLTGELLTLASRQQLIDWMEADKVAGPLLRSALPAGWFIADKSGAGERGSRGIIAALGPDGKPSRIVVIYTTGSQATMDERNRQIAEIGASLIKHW
IMP-1 confirm – confirmation of P. aeruginosa IMP-1 metallo-beta-lactamase inhibitors. inhibition, % at 5.6 µM. purified IMP-1 enzyme, absorbance substrate hydrolysis. shares compounds with IMP-1 inh. AID 2189. actives 60% (n = 200); in the data active = inhibition above about 4.9%;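 also: 0% = enzyme with vehicle and 100% = vehicle without enzyme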
* hit, by the source's call. Sampled rows, rich in hits. Any-hit rate of the full collection: about 3.1%.

Screening CCOc1cc2c(cc1/C=C/c1noc(C)c1[N+](=O)[O-])OC(C)C2 (stereo unspecified) returned VIM-2 inh 17*, NS3 helicase inh 13, HCV core dimer -16, IMP-1 inh 13*, PHOSPHO1 block 6, SUMO HTRF inh 20, VIM-2 confirm 20*, TEM-1 inh 2 30* and IMP-1 confirm 18*.
Screening O=C1c2cccc3c(O)ccc(c23)C(=O)N1Cc1ccco1 returned VIM-2 inh 18*, NS3 helicase inh 22, IMP-1 inh 21*, PHOSPHO1 block 0, SUMO HTRF inh 42, VIM-2 confirm 31*, TEM-1 inh 2 38* and IMP-1 confirm 28*.
For O=C1c2cccc3c(O)ccc(c23)C(=O)N1c1ccc(Cl)cc1 the results were VIM-2 inh 30*, NS3 helicase inh 35, HCV core dimer -3, IMP-1 inh 22*, PHOSPHO1 block 27, SUMO HTRF inh 20, VIM-2 confirm 22*, TEM-1 inh 2 29* and IMP-1 confirm 18*.
Screening C=CCSc1nc2sc3c(c2c(=O)n1CC)CCC3 returned VIM-2 inh 1, NS3 helicase inh 5, HCV core dimer -1, IMP-1 inh -3, PHOSPHO1 block 29 and SUMO HTRF inh 0.
For Cc1ccc([N+](=O)[O-])cc1-c1ccc(/C=N\n2nnnc2N)o1 the results were VIM-2 inh 1, NS3 helicase inh 4, HCV core dimer 35, IMP-1 inh -3, PHOSPHO1 block -4 and SUMO HTRF inh 22.
CC(O)CNc1cc(N)c([N+](=O)[O-])cc1[N+](=O)[O-] (stereo unspecified) was read as VIM-2 inh -2, NS3 helicase inh 4, HCV core dimer -6, IMP-1 inh -1, PHOSPHO1 block 4 and SUMO HTRF inh 3.
`C=CCN(c1ccc(F)cc1)S(=O)(=O)c1cc(C(=O)OCC(=O)N(C)C2CCS(=O)(=O)C2)ccc1Cl` (stereo unspecified) gave VIM-2 inh 0, NS3 helicase inh -26, HCV core dimer 0, IMP-1 inh -1, PHOSPHO1 block 14 and SUMO HTRF inh 0.
For CC(c1ccccc1)n1c(-c2ccccc2F)n[nH]c1=S (stereo unspecified) the results were VIM-2 inh 9.1*, NS3 helicase inh -2, HCV core dimer 1, IMP-1 inh 6.4*, PHOSPHO1 block -137, SUMO HTRF inh 4, VIM-2 confirm 11*, TEM-1 inh 2 -4 and IMP-1 confirm 2.
Screening COc1ccc(Cl)cc1C(=O)Nc1cccc(-c2ccc3nncn3n2)c1 returned VIM-2 inh 26*, NS3 helicase inh -67, HCV core dimer 11, IMP-1 inh 23*, PHOSPHO1 block 56, SUMO HTRF inh 51*, VIM-2 confirm 34*, TEM-1 inh 2 3.0* and IMP-1 confirm 11*.
Cc1cc(C(=O)CSc2nnc(-c3ccccc3)o2)c(C)n1CC1COc2ccccc2O1 (stereo unspecified) was read as VIM-2 inh -1, NS3 helicase inh 14, HCV core dimer 16, IMP-1 inh 3, PHOSPHO1 block -35 and SUMO HTRF inh 9.
N#Cc1nc(COc2ccccc2F)oc1NCCCn1ccnc1 was read as VIM-2 inh 10*, NS3 helicase inh -21, HCV core dimer -4, IMP-1 inh 39*, PHOSPHO1 block 8, SUMO HTRF inh 2, VIM-2 confirm 2, TEM-1 inh 2 -2 and IMP-1 confirm 0.
`CN1/C(=C\C=C2/SC(=S)N(CC(=O)O)C2=O)C(C)(C)c2ccccc21` gave VIM-2 inh 11*, NS3 helicase inh 4, HCV core dimer -23, IMP-1 inh 17*, PHOSPHO1 block -1, SUMO HTRF inh 13, VIM-2 confirm 23*, TEM-1 inh 2 21* and IMP-1 confirm 21*.
`Cn1cc(/C=C/c2cc[n+](C)cc2)c2cc(F)ccc21` gave VIM-2 inh 11*, NS3 helicase inh 12, HCV core dimer -39, IMP-1 inh 5.7*, PHOSPHO1 block -12, SUMO HTRF inh 7, VIM-2 confirm 14*, TEM-1 inh 2 4.7* and IMP-1 confirm 7.5*.
CCOC(=O)Cn1nc(C)n(-c2c(C)cccc2C)c1=O was read as VIM-2 inh -1, NS3 helicase inh -14, HCV core dimer -2, IMP-1 inh -5, PHOSPHO1 block 34 and SUMO HTRF inh 17.
CCOC(=O)Cc1cc(=O)n2[nH]c(-c3ccc(Cl)cc3)cc2n1 was read as VIM-2 inh -4, NS3 helicase inh 10, HCV core dimer -2, IMP-1 inh -4, PHOSPHO1 block 13 and SUMO HTRF inh 4.
Screening CCc1nn(CC(=O)NCCCN(CC)CC)c(=O)c2cc3sc(C)cc3n12 returned VIM-2 inh 3, NS3 helicase inh 2, HCV core dimer -2, IMP-1 inh -5, PHOSPHO1 block 37 and SUMO HTRF inh 4.
Screening O=C(CC1OC(=O)c2ccccc21)Nc1cc(Cl)ccc1N1CCCC1 (stereo unspecified) returned HCV core dimer 3.
`CN(C)c1ccc(/C=C(\C#N)C(=O)c2ccccc2)cc1` gave VIM-2 inh 5, NS3 helicase inh 3, HCV core dimer -4, IMP-1 inh 6.2*, PHOSPHO1 block 51, SUMO HTRF inh 3, VIM-2 confirm 13*, TEM-1 inh 2 13* and IMP-1 confirm 11*.
Screening O=C(Nc1ccc(C(F)(F)F)cc1)c1ccc(NC(=O)C2CCCO2)cc1 (stereo unspecified) returned VIM-2 inh 9.1*, NS3 helicase inh -5, HCV core dimer 0, IMP-1 inh 16*, PHOSPHO1 block 23, SUMO HTRF inh 23, VIM-2 confirm 9.9*, TEM-1 inh 2 -2 and IMP-1 confirm 9.8*.
Screening COc1ccc2c(Cl)c(C(=O)NCCCn3ccnc3)sc2c1Cl returned VIM-2 inh 26*, NS3 helicase inh -22, HCV core dimer 4, IMP-1 inh 35*, PHOSPHO1 block 42, SUMO HTRF inh -15, VIM-2 confirm 45*, TEM-1 inh 2 -4 and IMP-1 confirm 57*.
`CCN(C(=O)CSc1nc(N)cc(=O)[nH]1)c1c(N)n(Cc2ccccc2)c(=O)[nH]c1=O` gave HCV core dimer -1.
Screening COc1cc([N+](=O)[O-])ccc1NC(=O)CCS(=O)(=O)c1ccc2c(c1)n(C)c(=O)c(=O)n2C returned VIM-2 inh -4, NS3 helicase inh -7, HCV core dimer -1, IMP-1 inh -2, PHOSPHO1 block 44 and SUMO HTRF inh 6.
